Data published in PMC9476207 (ACS Omega, 2022).

What was measured:
Experiment in all cases: NCI-60 single-dose antiproliferative screen
Format in all cases: cell-based
[1] = tested on: HOP-62; conditions: Homo sapiens, HOP-62, 48 h, read-out: growth percent
Summary of the method: (§1)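 NCI-60 protocol. Lines were grown in RPMI 1640 with 5% FBS and 2 mM L-glutamine, plated and incubated 24 h at 37 °C; time-zero plates were TCA-fixed. The test compound was dissolved in DMSO, diluted in medium with 50 μg/mL gentamicin and given once at a final 10^-5 M (DMSO control) for 48 h. Cells were fixed with cold TCA (1 h, 4 °C) and stained with 0.4% SRB in 1% acetic acid for 10 min. Dye was dissolved in 10 mM Trizma base and read at 515 nm. Growth percent was calculated from time-zero, test and control ODs.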

[2] = tested on: MCF-7; conditions: Homo sapiens, MCF7, 48 h, read-out: growth percent
Summary of the method: as §1

[3] = tested on: ACHN; conditions: Homo sapiens, 48 h, read-out: growth percent
Summary of the method: as §1

[4] = tested on: DU-145; conditions: Homo sapiens, DU-145, 48 h, read-out: growth percent
Summary of the method: as §1

[5] = tested on: NCI/ADR-RES; conditions: Homo sapiens, 48 h, read-out: growth percent
Summary of the method: as §1

[6] = tested on: A498; conditions: Homo sapiens, A498, 48 h, read-out: growth percent
Summary of the method: as §1

[7] = tested on: HT29; conditions: Homo sapiens, HT-29, 48 h, read-out: growth percent
Summary of the method: as §1

[8] = tested on: NCI-H23; conditions: Homo sapiens, NCI-H23, 48 h, read-out: growth percent
Summary of the method: as §1

[9] = tested on: IGROV1; conditions: Homo sapiens, IGROV-1, 48 h, read-out: growth percent
Summary of the method: as §1

[10] = tested on: LOX IMVI; conditions: Homo sapiens, 48 h, read-out: growth percent
Summary of the method: as §1

[11] = tested on: 786-0; conditions: Homo sapiens, 786-0, 48 h, read-out: growth percent
Summary of the method: as §1

[12] = tested on: CAKI-1; conditions: Homo sapiens, CAKI-1, 48 h, read-out: growth percent
Summary of the method: as §1

[13] = tested on: RXF 393; conditions: Homo sapiens, RXF 393, 48 h, read-out: growth percent
Summary of the method: as §1

[14] = tested on: RPMI-8226; conditions: Homo sapiens, RPMI-8226, 48 h, read-out: growth percent
Summary of the method: as §1

[15] = tested on: UACC-62; conditions: Homo sapiens, UACC-62, 48 h, read-out: growth percent
Summary of the method: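 Cells grown in RPMI 1640 with 5% FBS and 2 mM L-glutamine, plated and held 24 h at 37 °C; time-zero plates TCA-fixed. DMSO stocks were diluted in gentamicin-containing medium to a final 10^-5 M, with a DMSO-only control. Exposure 48 h, 5% CO2. Adherent cells TCA-fixed 1 h at 4 °C, stained with 0.4% SRB, solubilised in 10 mM Trizma base, read at 515 nm. Growth percent derived from ODtzero, ODtest and ODctrl.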

[16] = tested on: OVCAR-3; conditions: Homo sapiens, OVCAR-3, 48 h, read-out: growth percent
Summary of the method: as §1

[17] = tested on: NCI-H226; conditions: Homo sapiens, NCI-H226, 48 h, read-out: growth percent
Summary of the method: as §1

[18] = tested on: HL-60(TB); conditions: Homo sapiens, HL-60, 48 h, read-out: growth percent
[19] = tested on: NCI-H322M; conditions: Homo sapiens, 48 h, read-out: growth percent
Summary of the method: as §1

[20] = tested on: SF-295; conditions: Homo sapiens, SF-295, 48 h, read-out: growth percent
Summary of the method: as §1

[21] = tested on: NCI-H522; conditions: Homo sapiens, NCI-H522, 48 h, read-out: growth percent
Summary of the method: as §1

[22] = tested on: HCC-2998; conditions: Homo sapiens, HCC 2998, 48 h, read-out: growth percent
Summary of the method: as §1

Compound: COc1cc(CNC(=O)C[C@H](C)CCC=C(C)C)ccc1OCc1cn(-c2ccc(Cl)cc2)nn1 [18b, (R)-N-(4-((1-(4-Chlorophenyl)-1H-1,2,3-triazol-4-yl)methoxy)-3-methoxybenzyl)-3,7-dimethyloct-6-enamide]
- activity at 10 µM [1]: 61.5%
- activity at 10 µM [2]: 51.6%
- activity at 10 µM [3]: 44.8%
- activity at 10 µM [4]: 82.8%
- activity at 10 µM [5]: 48%
- activity at 10 µM [6]: 98.9%
- activity at 10 µM [7]: 79.6%
- activity at 10 µM [8]: 64.9%
- activity at 10 µM [9]: 80.2%
- activity at 10 µM [10]: 59.7%
- activity at 10 µM [11]: 84.3%
- activity at 10 µM [12]: 45.9%
- activity at 10 µM [13]: 56.1%
- activity at 10 µM [14]: 75.3%
- activity at 10 µM [15]: 65.7%
- activity at 10 µM [16]: 82.3%
- activity at 10 µM [17]: 63.8%
- activity at 10 µM [18]: 87.8%
- activity at 10 µM [19]: 83.5%
- activity at 10 µM [20]: 55.5%
- activity at 10 µM [21]: 62.9%
- activity at 10 µM [22]: 75.9%
